Compound activity (PubChem)
UBC13 inh: inhibitors of human UBC13 polyubiquitin chain formation | P61088 | TR-FRET | inhibition, % at 20 µM | actives 0.47% (n = 330,000); in the data active = inhibition above about 45%, passing the limit was not always enough
Target sequence (P61088 whole entry, looked up): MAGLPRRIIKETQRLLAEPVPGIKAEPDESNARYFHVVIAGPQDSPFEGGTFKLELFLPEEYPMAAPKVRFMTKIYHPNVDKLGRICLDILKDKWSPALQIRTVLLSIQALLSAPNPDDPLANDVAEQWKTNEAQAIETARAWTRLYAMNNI
SENP8 block-1: blocks human SENP8 cleavage of Nedd8 substrate | Q96LD8 | recombinant SENP8, Nedd8 substrate fluorescence | inhibition, % at 20 µM | actives 0.64% (n = 360,000); in the data active = inhibition mostly above about 40%, no sharp cut-off; inactive = mostly below about 27%
Target sequence (Q96LD8 whole entry, looked up): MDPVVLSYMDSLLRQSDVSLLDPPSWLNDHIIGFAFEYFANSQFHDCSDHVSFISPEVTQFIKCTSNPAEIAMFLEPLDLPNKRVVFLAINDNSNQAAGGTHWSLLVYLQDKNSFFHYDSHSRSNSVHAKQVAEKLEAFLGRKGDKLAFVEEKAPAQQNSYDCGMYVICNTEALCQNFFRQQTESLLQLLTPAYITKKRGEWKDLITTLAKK
Apaf-1 inh: blocks human Apaf-1 apoptosome activity. inhibition, % at 20 µM. AID 489030. reconstituted apoptosome caspase-3 activity, DEVD-Rh110 fluorescence. actives 0.71% (n = 330,000); active = inhibition of at least 40% at 20 µM;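 note: plate controls were DMSO wells for no effect and DEVD-CHO caspase inhibitor wells for full effect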
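Assay system – apoptosome proteins · Medium – Hepes buffer, pH 7.5 · Also added – cytochrome c with DEVD-Rh110 · Timing – 30 min compound preincubation, 50 min activation, room temperature · Detection – Rh110 fluorescence, excitation 480 nm, emission 540 nm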
SENP6 inh: inhibitors of human SENP6 protease. Q9GZR1. Recombinant SENP6 catalytic domain, aminoluciferin luminescence. inhibition, % at 10 µM. actives 1.8% (n = 330,000);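 active = inhibition above about 50% at the single tested dose, limit read from the data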;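 note: plate controls were DMSO wells with enzyme for no effect and DMSO wells lacking enzyme for full effect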
SENP8 block-2: inhibitors of human SENP8 protease; AID 2540; Q96LD8; actives 1.2% (n = 330,000); purified SENP8, Z-RLRGG-aminoluciferin cleavage, luminescence; inhibition, % at 10 µM; in the data active = inhibition above about 50%
SENP7 inh: blocks the human protease SENP7; inhibition, % at 5 µM; actives 1.5% (n = 330,000); Q9BQF6; recombinant SENP7, Z-RLRGG-aminoluciferin luminescence, 40 min;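 active = inhibition above about 50% at the single test dose, limit read from the data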;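 note: plate controls were DMSO with enzyme for no effect and no enzyme buffer wells for full effect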
Target sequence (Q9BQF6 706-1050 limits assumed): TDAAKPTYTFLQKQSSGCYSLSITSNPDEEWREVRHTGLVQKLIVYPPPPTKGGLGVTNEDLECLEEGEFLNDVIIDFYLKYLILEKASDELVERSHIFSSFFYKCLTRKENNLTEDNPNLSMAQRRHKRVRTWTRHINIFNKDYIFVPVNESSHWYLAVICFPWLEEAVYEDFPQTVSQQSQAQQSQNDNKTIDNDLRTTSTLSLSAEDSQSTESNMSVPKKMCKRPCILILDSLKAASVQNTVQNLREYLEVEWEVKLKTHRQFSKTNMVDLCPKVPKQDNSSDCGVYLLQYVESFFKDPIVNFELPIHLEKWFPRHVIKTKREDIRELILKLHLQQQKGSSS
SENP8 confirm: confirmation of human SENP8 protease inhibitors | AID 488912 | Recombinant SENP8, Z-RLRGG-aminoluciferin luminescence, 60 min | shares compounds with SENP7 inh | inhibition, % at 12.5 µM | actives 40% (n = 6,200);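 active = mean inhibition across replicates above about 50%, limit read from the data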
SENP6 confirm: confirmation of human SENP6 protease inhibitors | shares compounds with SENP7 inh | recombinant SENP6, Z-RLRGG-aminoluciferin luminescence | inhibition, % at 12.5 µM | actives 58% (n = 6,200) | AID 488915
SENP7 confirm: human SENP7 inhibition, confirmed | shares compounds with SENP7 inh | recombinant SENP7, Z-RLRGG-aminoluciferin luminescence, 40 min | inhibition, % at 12.5 µM | actives 69% (n = 6,200)
Casp3 SENP sel: inhibits human caspase-3 in SENP selectivity test | AID 488918 | purified caspase-3, Z-DEVD-aminoluciferin luminescence, 60 min | shares compounds with SENP7 inh | inhibition, % at 12.5 µM | actives 60% (n = 6,200);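 active = mean inhibition above about 50%, limit read from the data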;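 note: plate controls were enzyme with DMSO for no effect and wells without caspase-3 for full effect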
SENP luc ctr: interferes with luciferase luminescence in SENP counter-screen. AID 488919. shares compounds with SENP7 inh. Pre-incubated SENP8/Z-RLRGG-aminoluciferin, luciferase luminescence interference. actives 39% (n = 6,200). inhibition, % at 12.5 µM;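 active = mean inhibition above about 50% when retested at one dose, limit read from the data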;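 note: plate controls were DMSO wells with completed reaction for no effect and substrate without enzyme for full effect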
* = called active by the depositor; i = inactive; x = not tested or not shown; ! = a repeat was not active. Rows were chosen to be rich in hits. Some 3% of all compounds tested hit in one or more screens of this group.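 Rule for the calls, unless noted: active = mean inhibition above about 50% in the one-dose retest (limit read from the data); inactive = the rest.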

SMILES | UBC13 inh | SENP8 block-1 | Apaf-1 inh | SENP6 inh | SENP8 block-2 | SENP7 inh | SENP8 confirm | SENP6 confirm | SENP7 confirm | Casp3 SENP sel | SENP luc ctr
Clc1ccc(-c2nc3c4ccccc4ccn3c2Cc2ccccc2)cc1 | x | -295.9 | x | x | x | x | x | x | x | x | x
O=C(OCC1COc2ccccc2O1)c1c(F)cccc1F (stereo not given) | 2.9 | 9.5 | 10.8 | -1.6 | -7.1 | 82.6* | 2.4 | 1.5 | 0.7 | 0.0 | 9.8
O[C@H]1C[C@H](c2ccc(Cl)cc2)N(Cc2cccs2)C[C@@H]1n1cc(-c2ccc(F)cc2)nn1 | x | 14.1 | x | x | x | x | x | x | x | x | x
COc1cccc(C(=O)Nc2ccc(C(F)(F)F)n(C)c2=O)c1 | -7.0 | -22.1 | 4.2 | 44.8 | 64.6* | 80.1* | 8.8 | 49.5 | 81.6* | 69.7* | 20.7
CCc1cccc2c(C(=O)COC(=O)c3ccc(O)cc3)c[nH]c12 | -0.7 | 10.2 | 7.4 | -15.9 | 2.4 | 4.3 | x | x | x | x | x
Oc1ccc(/C=N/Nc2ncc(Br)cn2)c(O)c1 | -15.1 | 8.7 | 6.0 | 86.1* | 57.9* | 71.7* | 72.7* | 73.0* | 90.5* | 69.8* | 75.1*
Cc1cc(N)n(-c2nc3ccccc3s2)n1 | 0.4 | 8.8 | 3.1 | 86.9* | 86.3* | 93.5* | 91.6* | 92.8* | 100.1* | 92.9* | 40.2
CCCCC[C@@H](C)N1C[C@@H](COCc2ccccc2)Oc2cc(N3CCC[C@@H]3CO)ccc2S1(=O)=O | x | 7.3 | x | x | x | x | x | x | x | x | x
CCN(C(=O)COC(=O)c1cccnc1Nc1ccccc1F)C1CCS(=O)(=O)C1 (stereo not given) | 0.4 | 2.0 | 7.5 | 91.0* | 82.8* | 95.6* | 91.4* | 91.4* | 99.0* | 94.4* | 89.7*
CCOC(=O)CC1(C)Oc2ccccc2N1S(=O)(=O)c1ccc(C)cc1 (stereo not given) | x | 16.7 | x | x | x | x | x | x | x | x | x
CCn1c(/N=C/c2c[nH]c3ccccc23)nc2ccccc21 | 26.2 | 13.3 | -2.1 | 71.6* | 53.0* | 43.8 | 69.4* | 70.8* | 92.1* | 34.5 | 78.8*
O=C(Nc1sc2c(c1C(=O)O)CCC2)c1ccccc1Cl | -14.0 | -29.3 | 14.8 | 16.9 | -13.0 | -1.3 | x | x | x | x | x
O=[N+]([O-])c1cccc(/C=C/c2nc[nH]c2[N+](=O)[O-])c1 | -10.1 | 18.2 | -15.5 | 70.1* | 57.3* | 25.0 | 18.1 | 14.8 | 16.1 | 49.1 | 2.9
COc1ccc(/C=C2\CCc3ccccc3C2=O)cc1OC | 8.0 | 1.4 | -9.2 | 52.3* | 33.0 | 25.2 | 69.0* | 62.5* | 61.9* | 27.1 | 41.9
COc1ccc2nc(NC(=O)c3ccc([N+](=O)[O-])o3)sc2c1 | -38.6 | -31.7 | 11.1 | 62.6* | 16.2 | 43.5 | 45.7 | 68.0* | 74.0* | 14.4 | 31.7
CN(C(=O)c1cc(C(=O)N(C)c2ccccc2)cc([N+](=O)[O-])c1)c1ccccc1 | -1.0 | 31.1 | 7.5 | 15.4 | -5.8 | -2.7 | x | x | x | x | x
O=C(O)c1cc(N/N=C/c2ccc(N3CCOCC3)cc2)ccc1Cl | -12.8 | -283.5 | -14.5 | -17.3 | 50.9* | 30.8 | 75.2* | 73.4* | 94.2* | 22.9 | 74.7*
CCCOc1ccc(/C=N/Nc2cccc([N+](=O)[O-])c2)c(O)c1 | -13.6 | 26.5 | 7.2 | -0.4 | 9.5 | -2.2 | x | x | x | x | x
COc1ccc2nc(C(c3ccc(C)cc3)n3c(-c4ccccc4Br)nc4ccccc43)[nH]c2c1 (stereo not given) | x | -354.2 | x | x | x | x | x | x | x | x | x
CCCc1nc(-c2ccc(-c3ccc(F)cc3)cc2)no1 | -1.2 | 12.9 | -1.3 | 51.5* | 6.1 | 57.1* | 14.1 | 15.8 | 20.1 | 28.3 | 12.7
CCCCCCCCN1C(=O)[C@H](CC(=O)NCCCOCCCC)C[C@@]2(C(=O)OC)CC(C)(C)CC=C12 | x | 12.3 | x | x | x | x | x | x | x | x | x
Cc1cc(C)n2[nH]c(=O)c(N=Nc3ccccc3)c2n1 | -100.7 | 29.2 | 14.1 | -26.4 | -10.1 | -7.1 | x | x | x | x | x
O=C1/C(=C/c2ccc([N+](=O)[O-])cc2)CCc2ccccc21 | 10.2 | x | 18.3 | 94.8* | 90.2* | 98.3* | 1.2 | 80.6* | -9.0 | 39.5 | 36.7
COc1ccc2cc3cc(C(=O)N4CCCCC4C)oc3nc2c1 (stereo not given) | -5.8 | -410.2 | -1.5 | 63.8* | 51.7* | 66.8* | 63.8* | 60.6* | 87.6* | 75.2* | 22.3
COc1ccc(-c2cc(-c3ccccc3)no2)cc1 | 4.4 | 16.1 | 2.3 | 96.5* | 91.9* | 100.2* | 8.5 | 81.4* | 85.6* | 76.1* | 48.6
SMILES | UBC13 inh | SENP8 block-1 | Apaf-1 inh | SENP6 inh | SENP8 block-2 | SENP7 inh | SENP8 confirm | SENP6 confirm | SENP7 confirm | Casp3 SENP sel | SENP luc ctr
CS(=O)(=O)N1CCCCC1c1cc(C(=O)Nc2ccccc2Cl)no1 (stereo not given) | x | 2.8 | x | x | x | x | x | x | x | x | x
C[C@H]1COc2cccc(N3CCC[C@@H]3CO)c2S(=O)(=O)N1 | x | -7.0 | x | x | x | x | x | x | x | x | x
COc1ccc(/C=N/N=C/c2ccc(OC)c(OC)c2)cc1OC | -3.8 | 39.4 | 12.2 | -19.7 | -7.6 | -15.1 | x | x | x | x | x
CSc1ccc(C(=O)/C=C/c2ccc(N)cc2)cc1 | -16.2 | 11.2 | 7.4 | 70.6* | 28.2 | 55.8* | 82.9* | 64.9* | 87.4* | 40.2 | 88.3*
Cc1ccsc1/C=N/Nc1ccc(C(=O)O)cc1 | 1.7 | -115.8 | 0.1 | 96.7* | 96.2* | 99.1* | 99.1* | 100.3* | 102.7* | 97.7* | 98.3*
CNc1cncc(-c2cnn(CC(C)C)c2)n1 | x | i | x | x | x | x | x | x | x | x | x
CC(=O)C1=CCC(c2ccc(Cl)cc2)N(S(=O)(=O)c2ccc(C)cc2)C1 (stereo not given) | x | 3.7 | x | x | x | x | x | x | x | x | x
COc1ccc(CNc2nc3ccccc3n2C)c(O)c1 | -8.8 | 1.7 | 10.2 | 64.5* | 41.3 | 68.4* | 66.6* | 64.9* | 90.3* | 73.1* | 71.4*
O=C1c2ccccc2C(=O)C1(CO)c1ccccc1 | -30.7 | 18.1 | -6.3 | 56.1* | 30.6 | 14.8 | 38.4 | 50.4* | 82.0* | 77.4* | 48.1
NC(c1csc(NC(=O)Nc2ccc(OC(F)(F)F)cc2)n1)C1CCCCC1 (stereo not given) | x | 6.9 | x | x | x | x | x | x | x | x | x
CC(C)(C)Cc1c(-c2cccc(Br)c2)nc2ccc(Br)cn12 | x | -36.5 | x | x | x | x | x | x | x | x | x
O=C(c1ccc(F)cc1)c1cc2ccccc2o1 | -3.2 | 18.2 | -12.2 | 83.7* | 51.5* | 66.6* | 7.3 | 45.6 | 83.5* | 57.2* | 17.7
Cc1noc(N)c1C(=O)Nc1ccc(C(C)(C)C)cc1 | 6.5 | 14.0 | 5.0 | 28.7 | 68.6* | 85.5* | 13.6 | 80.3* | 96.3* | 80.4* | 79.9*
